PfM18AAP inh: blocks P. falciparum M18 aspartyl aminopeptidase | actives 1.2% (n = 290,000) | AID 1822 | inhibition, % at 7.35 µM | recombinant PfM18AAP, H-Glu-NHMec fluorogenic cleavage;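 active = inhibition above the campaign mean inhibition over all tested compounds plus 3 SD, cut at about 28% in these data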
Fh CTSL1 inh: counter-screen for PFM18AAP inhibitors: inhibitors of F. hepatica cathepsin L1 | actives 0.49% (n = 300,000) | inhibition, % at 5.96 µM | recombinant F. hepatica cathepsin L1, Z-Leu-Arg-MCA fluorescence;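 active = inhibition above the mean of all tested compounds plus 3 SD, set per screening campaign, cut at about 17% in these data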
VIM-2 inhibitor: inhibitors of Pseudomonas aeruginosa VIM-2 metallo-beta-lactamase; purified VIM-2, nitrocefin hydrolysis, epi-absorbance fluorescence; inhibition, % at 5.6 µM; actives 0.89% (n = 290,000); AID 1527;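 active = inhibition above the mean of all tested compounds plus 3 SD, cutoff set per screening run, cut at about 7.5% in these data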;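 also: red hydrolysis product quenches plate fluorescence so inhibitors raise well fluorescence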
IMP-1 inh-1: blocks Pseudomonas aeruginosa IMP-1 metallo-beta-lactamase; purified IMP-1, nitrocefin hydrolysis, epi-absorbance fluorescence; inhibition, % at 5.6 µM; actives 0.45% (n = 290,000); AID 1556;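 active = inhibition above the mean plus 3 SD of all compounds in the same screening run, cut at about 4.5% in these data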
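Test system: recombinant IMP-1 enzyme, purified / Medium: HEPES buffer pH 7.1 with ZnSO4 and Brij 35 / Doses: single dose, 5.6 µM / Times: 25 °C, 15 min preincubation, 25 min reaction / Detection: Epi-absorbance via hydrolysed-nitrocefin quenching of white-plate fluorescence, 480/530 nm, EDTA stop / Evaluation: percent inhibition from optical density relative to buffer-blank wells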
IMP-1 inh-2: selectivity counter-screen for VIM-2 inhibitors: IMP-1 metallo-beta-lactamase inhibitors; purified IMP-1, nitrocefin hydrolysis, epi-absorbance fluorescence; AID 1856; inhibition, % at 5.6 µM; 1,300 tested, under 10 active; shares compounds with VIM-2 inhibitor; call rule not given here
VIM-2 FRET inh: VIM-2 FRET inhibition, artifact counter-screen; purified VIM-2, CCF2 FRET substrate hydrolysis; shares compounds with VIM-2 inhibitor; inhibition, % at 5.6 µM; actives 23% (n = 1,300); AID 1857;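 active = inhibition above the mean of all tested compounds plus 3 SD, cut at about 19% in these data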
TEM-1 counter: selectivity counter-screen for VIM-2 inhibitors: E. coli TEM-1 inhibitors; actives 3% (n = 1,300); AID 1866; Purified TEM-1, nitrocefin hydrolysis, epi-absorbance fluorescence; shares compounds with VIM-2 inhibitor; inhibition, % at 5.6 µM;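 active = inhibition above that campaign's mean inhibition plus 3 SD, cut at about 0.46% in these data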
Target sequence (P62593 whole entry, looked up): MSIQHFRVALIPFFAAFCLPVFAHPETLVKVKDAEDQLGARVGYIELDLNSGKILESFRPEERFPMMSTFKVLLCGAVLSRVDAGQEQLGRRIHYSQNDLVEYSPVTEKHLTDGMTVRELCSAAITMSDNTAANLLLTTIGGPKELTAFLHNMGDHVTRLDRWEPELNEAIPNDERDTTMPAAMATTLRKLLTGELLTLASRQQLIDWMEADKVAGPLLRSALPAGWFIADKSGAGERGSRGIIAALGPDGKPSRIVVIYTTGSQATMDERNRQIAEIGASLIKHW
VIM-2 inh conf: confirmation of P. aeruginosa VIM-2 metallo-beta-lactamase inhibitors | shares compounds with VIM-2 inhibitor | purified VIM-2, nitrocefin hydrolysis, epi-absorbance | inhibition, % at 5.6 µM | actives 96% (n = 1,300) | AID 2187;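 active = inhibition of the VIM-2 beta-lactamase enzyme above about 11% from the earlier first-round screen, limit read from the data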
Of the large screens only hits and unclear results are named; the others gave an inactive call (follow-up assays come after a bar, where shown). Hits are enriched below; roughly 2.7% of the tested compounds scored in any of these assays.

O=c1c2ccccc2oc2cc(NCCCN3CCOCC3)ccc12	VIM-2 inhibitor 17 | IMP-1 inh-2 inactive | VIM-2 FRET inh inactive | TEM-1 counter inactive | VIM-2 inh conf 22
CCN(CC)CCCNc1cc(C(F)(F)F)c(C#N)c2nc3ccccc3n12	VIM-2 inhibitor 29 | IMP-1 inh-2 inactive | VIM-2 FRET inh inactive | TEM-1 counter inactive | VIM-2 inh conf 41
COc1ccc(OC)c(C2C(C(=O)c3ccco3)=C(O)C(=O)N2Cc2cccnc2)c1 (configuration not stated)	VIM-2 inhibitor 61 | IMP-1 inh-2 inactive | VIM-2 FRET inh 78 | TEM-1 counter inactive | VIM-2 inh conf 68
[N-]=[N+]=NC1C[C@H](n2ccc(=O)[nH]c2=O)O[C@@H]1CO (some centres not stated)	none
O=C(CNS(=O)(=O)c1ccccc1)Nc1ccc2c(c1)OCO2	none
Cc1c(Br)c(=O)oc2c(Br)c(O)ccc12	none
CCCCc1cc(=O)oc2c(C)c(OCC(=O)NCCN3CCOCC3)ccc12	none
COc1cc2nc(NCCCN3CCN(C)CC3)n3nc(-c4ccccc4)nc3c2cc1OC	VIM-2 inhibitor 28 | IMP-1 inh-2 inactive | VIM-2 FRET inh inactive | TEM-1 counter inactive | VIM-2 inh conf 48
O=C(Nc1ccc2nc(-c3cccnc3)[nH]c2c1)c1ccccc1F	VIM-2 inhibitor 49 | IMP-1 inh-2 inactive | VIM-2 FRET inh inactive | TEM-1 counter inactive | VIM-2 inh conf inactive
O=C1C(Cl)=C(N2CCC(C(=O)O)CC2)C(=O)c2ccccc21	none
CN1CCN(C(=O)CSc2nc(-c3ccco3)cc(C(F)(F)F)n2)CC1	VIM-2 inhibitor 43 | IMP-1 inh-2 inactive | VIM-2 FRET inh inactive | TEM-1 counter inactive | VIM-2 inh conf 57
CCN(CC)C(=O)CSc1nc2ccc(NC(=O)CSc3nccn3C)cc2s1	VIM-2 inhibitor 20.9 | IMP-1 inh-2 inactive | VIM-2 FRET inh 51.7 | TEM-1 counter inactive | VIM-2 inh conf 36.2
CC(C)CNC(=O)CC(=O)N/N=C/c1ccc(F)cc1	none
O=C(NCc1ccco1)c1cccn2c(=O)c3sccc3nc12	VIM-2 inhibitor 19.4 | IMP-1 inh-2 inactive | VIM-2 FRET inh inactive | TEM-1 counter inactive | VIM-2 inh conf 34.1
Cc1ccc(O)c(CNc2cccc3cccnc23)c1	none
CN1CCCC1CCNc1ccc2oc3ccccc3c(=O)c2c1 (configuration not stated)	VIM-2 inhibitor 16 | IMP-1 inh-2 inactive | VIM-2 FRET inh inactive | TEM-1 counter inactive | VIM-2 inh conf 18
CCc1noc(C)c1C(=O)OCC(=O)N(C)c1c(N)n(Cc2ccccc2)c(=O)[nH]c1=O	none (no result: PfM18AAP inh, VIM-2 inhibitor, IMP-1 inh-1)
COc1ccc(C2=Nn3c(nnc3-c3ccccn3)SC2)cc1OC	VIM-2 inhibitor 52 | IMP-1 inh-2 inactive | VIM-2 FRET inh inactive | TEM-1 counter inactive | VIM-2 inh conf 67
CCCCn1c(N)c(N(CCC(C)C)C(=O)c2ccc([N+](=O)[O-])s2)c(=O)[nH]c1=O	none (no result: PfM18AAP inh, VIM-2 inhibitor, IMP-1 inh-1)
C=CCSc1nc2ccsc2c(=O)n1-c1ccccc1	none
C=CC[N+](C)(C)C/C(Cl)=C(\Cl)c1ccccc1	none
CCC(=O)Nc1cc(C)c(NC(=O)C23CC4CC(CC(C4)C2)C3)cn1	none
CSc1nc(C)c2c(n1)N(c1ccc(O)cc1)CC2	VIM-2 inhibitor 16 | IMP-1 inh-2 inactive | VIM-2 FRET inh inactive | TEM-1 counter inactive | VIM-2 inh conf 27
Cc1nnc2c(NC3CCCC3)nc3ccccc3n12	VIM-2 inhibitor 12 | IMP-1 inh-2 inactive | VIM-2 FRET inh inactive | TEM-1 counter inactive | VIM-2 inh conf 23
Cn1c(-c2sccc2OCc2ccc(Cl)cc2Cl)n[nH]c1=S	VIM-2 inhibitor 33.6 | IMP-1 inh-2 inactive | VIM-2 FRET inh 61.8 | TEM-1 counter inactive | VIM-2 inh conf 42.9
Cc1cc(-c2ccc(/C=N/n3cnnc3)o2)ccc1Cl	VIM-2 inhibitor 13.9 | IMP-1 inh-2 inactive | VIM-2 FRET inh inactive | TEM-1 counter inactive | VIM-2 inh conf 37.1
COc1ccc(/C(O)=C2\C(=O)C(=O)N(Cc3ccco3)C2c2cc(OC)ccc2OC)cc1 (configuration not stated)	VIM-2 inhibitor 12 | IMP-1 inh-2 inactive | VIM-2 FRET inh 35 | TEM-1 counter inactive | VIM-2 inh conf 26
